Calls of active or inactive are those of the source.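 Rule for the calls, unless noted: active = viability at or below 10% of carrier control in both of two separate runs; inconclusive = viability at or below 10% in only one of the two runs; inactive = the rest.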
Columns and labels:
[1] = Her2 expression decrease, cell viability multiplex – SKBR3 breast tumor cells, AlphaScreen, ATP viability, primary screen (AID 461;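 active = Her2 level under about 52% in both replicate screens, with viability over 70% of control, limit read from the data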;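 for Her2 level: lower value means less Her2 protein in the cells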;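 for viability: percent of carrier control wells set as 100% viability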); conditions: SKBR3 Her2 protein level, 18-24 h, measured here: SKBR3 viability, ATP luminescence, at 10 µM
[2] = biological target: Receptor tyrosine-protein kinase erbB-2 (Homo sapiens) (UniProt P04626); experiment: as above; conditions: 18-24 h, at 10 µM, stronger effect = lower value
[3] = reduced viability of SK-BR-3 breast cancer cells – cell-based, 24 h, human, pilot screen (AID 572); conditions: SK-BR-3 viability, CellTiter-Glo luminescence, at 10 µM, stronger effect = lower value;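 note: compound exposure lasted between 18 and 24 h rather than exactly 24 h; 100% = carrier-treated control wells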
[4] = HUVEC growth inhibition – cell-based, human, primary screen (AID 575;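 active = viability at or below 30% in both replicate assays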;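 note: 100% = median of untreated cell wells with 0.1% DMSO on each plate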); conditions: HUVEC proliferation, CellTiter-Glo luminescence, 72 h; at 10 µM; stronger effect = lower value
Summary of the method: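 Test system: HUVEC primary cells. Quantity: 1250 endothelial cells in each well. Dosing: single-point 10 µM, DMSO 0.1% final. Incubation: 72 h treatment at 37 °C. Measured by: CTG luminescence. Control set: DMSO cell controls and MePR drug controls. Plate: collagen-coated 384-well format.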

[5] = H69AR cell proliferation blockers – human, duplicate replicates, primary screen (AID 580;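 active = viability at or under a set limit in both replicates, limit being median viability minus 3 SD, cut at about 48% in these data, passing the limit was not always enough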;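 note: 100% = mean luminescence of untreated wells and 0% = no signal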); conditions: H69AR lung tumor cells viability, ATP luminescence, 72 h; at 10 µM; stronger effect = lower value
[6] = MRP1 drug-resistance reversers in H69AR cells – cell-based, doxorubicin co-treatment, pilot screen (AID 601;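 active = viability loss from added drug above about 55%, and viability with drug at most 40%, in both replicates, limit read from the data, passing the limit was not always enough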); conditions: CellTiter-Glo, 72 h, at 10 µM; for differential viability (reversal): stronger effect = higher value
[7] = yeast transport mutant growth inhibition pilot in 384-well plates, post-Golgi transport modulator project (AID 636; in the data active = inhibition above about 31%); conditions: absorbance 615 nm, about 18 h, stronger effect = higher value
[8] = growth suppression of yeast trafficking mutant, preliminary HTS, modulators of trafficking downstream of Golgi apparatus project, 1536-format plate, OD 615 nm (AID 637; in the data active = inhibition above about 30%); conditions: yeast transport mutant growth, absorbance 615 nm, 18 h; stronger effect = higher value
[9] = H69AR cells + 2 uM doxorubicin, measured here: viability with 2 uM doxorubicin, stronger effect = lower value
[10] = H69AR cells, compound alone cytotoxicity

Receptor tyrosine-protein kinase erbB-2 (Homo sapiens), sequence (P04626 whole entry, looked up): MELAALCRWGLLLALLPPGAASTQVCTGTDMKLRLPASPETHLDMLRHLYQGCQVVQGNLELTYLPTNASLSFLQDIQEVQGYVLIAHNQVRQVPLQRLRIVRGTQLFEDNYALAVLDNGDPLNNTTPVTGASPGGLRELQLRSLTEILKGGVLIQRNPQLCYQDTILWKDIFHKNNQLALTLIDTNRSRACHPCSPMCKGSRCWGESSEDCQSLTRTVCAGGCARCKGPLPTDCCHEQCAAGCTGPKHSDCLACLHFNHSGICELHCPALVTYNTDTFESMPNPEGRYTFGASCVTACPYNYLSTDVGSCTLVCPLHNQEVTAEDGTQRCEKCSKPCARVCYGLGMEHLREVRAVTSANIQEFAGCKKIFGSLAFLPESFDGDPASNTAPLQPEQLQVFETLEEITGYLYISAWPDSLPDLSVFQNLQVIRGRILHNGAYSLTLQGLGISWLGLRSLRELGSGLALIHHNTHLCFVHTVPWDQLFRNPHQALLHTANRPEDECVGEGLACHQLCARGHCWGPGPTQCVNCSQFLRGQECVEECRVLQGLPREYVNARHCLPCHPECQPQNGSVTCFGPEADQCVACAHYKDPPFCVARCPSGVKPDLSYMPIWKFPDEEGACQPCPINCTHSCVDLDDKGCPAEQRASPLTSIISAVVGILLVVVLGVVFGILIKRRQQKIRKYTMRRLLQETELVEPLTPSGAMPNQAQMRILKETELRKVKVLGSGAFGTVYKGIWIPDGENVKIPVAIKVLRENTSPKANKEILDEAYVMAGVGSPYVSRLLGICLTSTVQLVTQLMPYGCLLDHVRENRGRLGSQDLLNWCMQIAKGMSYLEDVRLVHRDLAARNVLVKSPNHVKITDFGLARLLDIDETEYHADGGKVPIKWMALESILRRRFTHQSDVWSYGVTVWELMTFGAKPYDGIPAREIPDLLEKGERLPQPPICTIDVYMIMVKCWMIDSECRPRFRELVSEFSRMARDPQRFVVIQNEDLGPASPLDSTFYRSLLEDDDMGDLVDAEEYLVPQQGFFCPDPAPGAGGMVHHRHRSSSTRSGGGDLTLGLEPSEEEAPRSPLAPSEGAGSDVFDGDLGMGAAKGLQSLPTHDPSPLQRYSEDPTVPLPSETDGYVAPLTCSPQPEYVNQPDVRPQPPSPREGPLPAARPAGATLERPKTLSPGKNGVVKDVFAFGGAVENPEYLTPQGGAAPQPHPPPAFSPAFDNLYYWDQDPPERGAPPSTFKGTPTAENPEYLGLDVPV

SMILES | viability [1] | Her2 level [2] | viability [3] | viability [4] | viability [5] | differential viability (reversal) ([6]; H69AR cells + 2 uM doxorubicin) | viability [6, 9] | viability [6, 10] | inhibition [7] | inhibition [8]
COc1ccc(OCCOC(=O)c2cccs2)cc1 | 97.5% | 92% (inactive) | 97.5% (inactive) | 111% (inactive) | 109% (inactive) | 19% (inactive) | 89.5% | 109% | -6.22% (inactive) | 5.24% (inactive)
CCN(CC)S(=O)(=O)c1ccc(Cl)c(C(=O)OC)c1 | 97% | 93% (inactive) | 97% (inactive) | 99% (inactive) | 95.7% (inactive) | 4.65% (inactive) | 91% | 95.7% | -1.87% (inactive) | 2.9% (inactive)
O=C(C1CCN(S(=O)(=O)N2CCC3(CC2)OCCO3)CC1)N1CCOCC1 | 98% | 114% (inactive) | 98% (inactive) | 99.4% (inactive) | 94.1% (inactive) | 3.86% (inactive) | 90.3% | 94.1% | 0.92% (inactive) | 7.38% (inactive)
Cc1cc(C(=O)NCCN2CCCCC2C)n(-c2ccccc2)n1 (stereo not given) | 87.5% | 116% (inactive) | 87.5% (inactive) | 92.3% (inactive) | 92.6% (inactive) | 3.49% (inactive) | 89.1% | 92.6% | -2.8% (inactive) | -3.77% (inactive)
CCOC(=O)CC1(CC(=O)OCC)NC(=O)c2c(C)sc(C(=O)OCC)c2N1 | 92% | 93% (inactive) | 92% (inactive) | 71.4% (inactive) | 101% (inactive) | 5.26% (inactive) | 95.3% | 101% | -1.05% (inactive) | 6.39% (inactive)
CCC(=O)N1CCN(CCN=CC2=C(O)CC(C)(C)CC2=O)CC1 | 90.5% | 93.5% (inactive) | 90.5% (inactive) | 79.6% (inactive) | 107% (inactive) | 11.3% (inactive) | 95.2% | 107% | -1.6% (inactive) | -6.77% (inactive)
CCC(=O)N1CCc2cc(S(=O)(=O)CCC(=O)Nc3c(C)n(C)n(-c4ccccc4)c3=O)ccc21 | 96% | 104% (inactive) | 96% (inactive) | 89.8% (inactive) | 94% (inactive) | 6.7% (inactive) | 87.3% | 94% | -2.93% (inactive) | -10.7% (inactive)
Cc1ccc(-n2c(Cn3cnc4ccccc43)nnc2SCC(=O)O)cc1 | 102% | 108% (inactive) | 102% (inactive) | 94.3% (inactive) | 97.7% (inactive) | 5.34% (inactive) | 92.3% | 97.7% | -4.13% (inactive) | 24.3% (inactive)
C#CCNc1c(C)c(C)nc2ncnn12 | 104% | 97% (inactive) | 104% (inactive) | 126% (inactive) | 104% (inactive) | 18.7% (inactive) | 85.3% | 104% | -5.07% (inactive) | 11.5% (inactive)
O=S(NCc1ccco1)C12CC3CC(CC(C3)C1)C2 (stereo not given) | 104% | 116% (inactive) | 104% (inactive) | 93.5% (inactive) | 88% (inactive) | 3.96% (inactive) | 84% | 88% | -1.08% (inactive) | -5.4% (inactive)
CC(C)CNC(=O)c1c(N)n(/N=C/c2ccccn2)c2nc3ccccc3nc12 | 88.5% | 92.5% (inactive) | 88.5% (inactive) | 80.4% (inactive) | 83.9% (inactive) | 2.92% (inactive) | 81% | 83.9% | -4.67% (inactive) | -1.48% (inactive)
CCN(CC)S(=O)(=O)N1CCC(C(=O)NCC2COc3ccccc3O2)CC1 (stereo not given) | 94% | 114% (inactive) | 94% (inactive) | 109% (inactive) | 97.3% (inactive) | -9.32% (inactive) | 107% | 97.3% | -0.79% (inactive) | 3.65% (inactive)
CCOC(=O)c1nnn(CC(=O)Nc2cccc(OC)c2)c1C(=O)OCC | 92.5% | 86.5% (inactive) | 92.5% (inactive) | 100% (inactive) | 83.7% (inactive) | -2.59% (inactive) | 86.3% | 83.7% | -4.53% (inactive) | 0.98% (inactive)
COc1ccccc1CN1C(=S)SC(C)(C)C1NO (stereo not given) | 100% | 93.5% (inactive) | 100% (inactive) | 73.8% (inactive) | 98.3% (inactive) | 8.72% (inactive) | 89.6% | 98.3% | -3.73% (inactive) | 2.42% (inactive)
CCc1ccccc1-n1c(SCC(=O)N2CCCC2)nnc1-c1ccccn1 | 106% | 99.5% (inactive) | 106% (inactive) | 123% (inactive) | 95.3% (inactive) | 1.95% (inactive) | 93.3% | 95.3% | 1.92% (inactive) | -6.03% (inactive)
N#Cc1cnc(SCC(=O)Nc2ccccc2C(F)(F)F)nc1N | 88.5% | 81.5% (inactive) | 88.5% (inactive) | 99.7% (inactive) | 90.2% (inactive) | 1.73% (inactive) | 88.5% | 90.2% | -4.4% (inactive) | 5.9% (inactive)

Source: PubChem BioAssay
